PAFAH1B2 FP inh: PAFAH1B2 enzyme inhibitors, primary screen, biochemical, fluorescence polarization, human. Platelet-activating factor acetylhydrolase IB subunit alpha2 (Homo sapiens), P68402. recombinant PAFAH1B2, FP-rhodamine activity probe. inhibition, % at 3.39 µM. hit rate 1.2% among 340,000. AID 492953, 2010;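 active = inhibition above the mean of all tested compounds plus 3 SD, cut at about 24% in these data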;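 also: 0% = enzyme with DMSO and 100% = wells lacking PAFAH1B2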
PAFAH1B3 FP inh: PAFAH1B3 enzyme inhibitors, primary screen, biochemical, fluorescence polarization, human. Platelet-activating factor acetylhydrolase IB subunit alpha1 (Homo sapiens), Q15102. recombinant PAFAH1B3, FP-rhodamine probe. inhibition, % at 3.39 µM. hit rate 0.28% among 340,000. AID 492972, 2010;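 active = inhibition above the screen-wide average of all tested compounds plus 3 SD, cut at about 25% in these data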;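 also: 0% = enzyme with DMSO only and 100% = wells lacking PAFAH1B3 protein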
Target sequence (Q15102 whole entry, looked up): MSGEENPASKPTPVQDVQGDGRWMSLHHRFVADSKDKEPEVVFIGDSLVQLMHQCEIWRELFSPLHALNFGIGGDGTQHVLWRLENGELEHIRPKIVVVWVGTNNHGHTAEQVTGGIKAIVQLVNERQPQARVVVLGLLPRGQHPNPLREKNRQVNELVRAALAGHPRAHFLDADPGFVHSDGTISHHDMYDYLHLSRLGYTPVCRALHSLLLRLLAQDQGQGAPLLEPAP
pPAFAH inh: pPAFAH enzyme inhibitors, primary screen, biochemical, fluorescence polarization, human | Platelet-activating factor acetylhydrolase (Homo sapiens), Q13093 | recombinant pPAFAH, FP-rhodamine probe fluorescence polarization | inhibition, % at 3.39 µM | hit rate 1.5% among 330,000;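 active = inhibition above the mean inhibition across the screen plus 3 SD, cut at about 25% in these data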;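 also: inhibitors block binding of the rhodamine activity-based probe so polarization drops; 0% = enzyme with DMSO and 100% = wells lacking pPAFAH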
Target sequence (Q13093 whole entry, looked up): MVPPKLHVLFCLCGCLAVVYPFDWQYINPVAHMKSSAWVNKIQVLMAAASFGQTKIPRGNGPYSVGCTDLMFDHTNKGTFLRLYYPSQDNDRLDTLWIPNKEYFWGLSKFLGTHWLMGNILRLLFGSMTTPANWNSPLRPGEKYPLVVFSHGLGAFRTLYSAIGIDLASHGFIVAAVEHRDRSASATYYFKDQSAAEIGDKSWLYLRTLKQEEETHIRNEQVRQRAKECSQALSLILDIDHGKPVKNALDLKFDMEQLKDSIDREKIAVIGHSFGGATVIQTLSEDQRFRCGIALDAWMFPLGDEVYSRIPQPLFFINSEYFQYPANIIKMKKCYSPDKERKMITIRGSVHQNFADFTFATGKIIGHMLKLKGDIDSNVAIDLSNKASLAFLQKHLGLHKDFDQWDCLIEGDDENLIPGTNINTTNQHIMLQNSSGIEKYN
UCH37 DUB inh: inhibitors of human UCH37 deubiquitinase, primary screen, biochemical, Ub-AMC cleavage, fluorescence. Ubiquitin carboxyl-terminal hydrolase isozyme L5 (Homo sapiens), Q9Y5K5. purified proteasome/UCH37. inhibition, % (no concentration beside the values). hit rate 0.33% among 330,000. AID 588478, 2011;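 active = mean inhibition over replicate wells above about 20%, limit read from the data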;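 also: 0% = compound-free wells with enzyme and 100% = wells lacking proteasome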
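System: Proteasome-associated human UCH37 deubiquitinase; Input: 0.15 nM proteasome in added enzyme buffer; Also added: Ub-AMC substrate from 1 µM stock; Incubation: 30 min compound-proteasome preincubation then 25 min substrate reaction, room temperature; Detection: fluorescence, ex 355 nm, em 460 nm; Read-out: % inhibition of Ub-AMC cleavage fluorescence; Benchmarks: no-proteasome and no-compound wells.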
PAFAH2 FP inh: PAFAH2 enzyme inhibitors, primary screen, biochemical, fluorescence polarization, human | Platelet-activating factor acetylhydrolase 2, cytoplasmic (Homo sapiens), Q99487 | recombinant PAFAH2, FP-rhodamine activity probe | inhibition, % at 3.39 µM | hit rate 0.99% among 340,000;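 active = inhibition above the mean over all tested compounds plus 3 SD, cut at about 30% in these data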;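 also: inhibitors block probe labeling of enzyme so polarization drops; 0% = enzyme with DMSO and 100% = wells lacking PAFAH2 protein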
NR3A LBD binder: binders of NR3A ligand-binding domain, primary screen, biophysical, differential scanning fluorimetry, uHTS; NR3A LBD differential scanning fluorimetry, Tm shift; 0% = protein alone, 100% = glycine-bound protein; Tm shift relative to glycine control, % at 25 µM; hit rate 2.5% among 340,000;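 active = melting temperature shift of at least 10% of the positive control shift, at one fixed dose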
pPAFAH FP conf: pPAFAH (PLA2G7) enzyme inhibitors, confirmation, biochemical, fluorescence polarization, human | inhibition, % at 3.39 µM | hit rate 72% among 2,300 | recombinant pPAFAH, FP-Rh probe fluorescence polarization | shares compounds with pPAFAH inh;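 active = mean inhibition of the triplicate above the hit cutoff set for the earlier primary screen, cut at about 25% in these data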;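 also: 0% = enzyme with DMSO and 100% = wells lacking pPAFAH enzyme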
Active calls of the source: *; . = no result shown. Only some compounds are listed: those with a hit (about 4.8% of all), similar ones and a draw of the others.

SMILES	PAFAH1B2 FP inh	PAFAH1B3 FP inh	pPAFAH inh	UCH37 DUB inh	PAFAH2 FP inh	NR3A LBD binder	pPAFAH FP conf
C/C(=N\NC(=O)c1cc(O)ccc1O)c1cccc(NC(=O)c2cccc(Cl)c2)c1	7.0	11.0	38.2*	.	11.3	2.4	15.1
Cc1ccc(NC2=CC(=NS(=O)(=O)c3cccs3)c3ccccc3C2=O)cc1C	.	.	.	3.7	.	.	.
COc1cc(C=NNC(=O)c2ccc(F)cc2)ccc1OC(=O)c1ccco1	.	.	.	6.7	.	.	.
O=C(CN1CCOCC1)NN=Cc1cc2ccccc2nc1Cl	.	.	.	6.8	.	.	.
C=CCn1c(SC(C)C(=O)Nc2ccc(F)c(F)c2F)nnc1C1CC1 (centres undefined)	-0.2	-6.6	35.2*	0.7	0.4	-1.7	2.0
COc1cc([N+](=O)[O-])ccc1-c1ccc(C=NNC(N)=O)o1	.	.	.	7.9	.	.	.
O=C(NCC1CCCCC1)c1cc2ccccc2cc1O	2.8	4.2	1.2	-0.3	11.3	7.8	.
CCOc1cccc(-c2c(C(=O)N/N=C(\C)c3ccncc3)nnn2-c2nonc2N)c1	1.8	-0.2	6.8	.	0.3	-1.6	.
CC(C)NC(=S)NC(=O)/C=C/c1ccc(F)cc1	-4.0	-11.8	2.6	5.7	-0.3	0.6	.
O=C(Cn1c(=O)n(Cc2ccco2)c(=O)c2c3c(sc21)CCCCC3)Nc1ccccc1	-0.1	-3.0	3.5	2.3	-2.9	-1.4	.
COc1ccccc1NS(=O)(=O)c1ccc(C)c(C(N)=O)c1	-2.4	3.4	58.1*	2.2	3.2	0.3	1.2
Cc1ccc(SCc2cc(=O)c3c(=O)n(-c4ccccc4)[nH]c3[nH]2)cc1	24.5*	14.4	46.0*	6.3	24.6	-3.4	21.4
COc1ccc(N2C3=C(CC4=C2CCCC4=O)C(=O)CCC3)cc1	2.8	13.8	44.0*	-257.5	13.7	-3.2	6.7
Cn1ccsc1=NC(=O)Nc1cccc(Cl)c1	.	.	.	3.5	.	.	.
COc1ccc2ccccc2c1C=NNC(=O)c1cccnc1	.	.	.	1.4	.	.	.
CCOC(=O)C(C)/C(C)=N/NC(=O)c1cc2ccccc2cc1O (centres undefined)	2.4	4.1	45.8*	.	3.7	-2.9	3.6
Cc1cc2[nH]c(=O)cc(-c3ccccc3)n2n1	3.2	6.0	8.2	-130.6	0.9	0.1	.
CC1(C)Cc2ccccc2C(=NCC(=O)O)N1	3.1	10.1	35.5*	1.2	-5.6	2.6	2.5
CCN(CC)c1ccc(-c2nn3c(-c4n[nH]c5c4CCC5)nnc3s2)cc1	2.3	2.5	35.2*	-211.3	20.0	-4.8	45.4*
FC(F)(F)COc1nc(N2CCOCC2)nc(N(c2ccccc2)c2ccccc2)n1	5.2	1.1	7.3	0.3	7.3	4.8	.
O=C(/C=C/c1ccccc1)Nc1cccc(C(=O)O)c1	-5.5	12.5	0.5	3.6	0.1	1.4	.
Cc1ccc2[nH]c(=O)c(CN(CCCN(C)C)C(=O)Nc3ccc(Cl)cc3)cc2c1	2.5	3.2	0.8	2.9	-2.1	-0.3	.
Cc1ccc(C(C)C)c(OCc2ccc(C(=O)N/N=C/c3ccc(O)c(O)c3)cc2)c1	-1.0	34.0*	61.2*	.	14.0	33.6*	84.1*
O=c1c2ccccc2nc(COc2ccccc2)n1N=Cc1ccco1	.	.	.	7.5	.	.	.
O=C(Cc1ccccc1)NN=Cc1ccc2cccc(O)c2n1	.	.	.	3.5	.	.	.
SMILES	PAFAH1B2 FP inh	PAFAH1B3 FP inh	pPAFAH inh	UCH37 DUB inh	PAFAH2 FP inh	NR3A LBD binder	pPAFAH FP conf
O=C(CSc1nc2ncccc2[nH]1)Nc1ccc2c(c1)OCO2	.	.	6.5	0.2	.	1.9	.
O=c1c(O)cccc2cc(O)c(O)c(O)c12	34.7*	42.0*	93.6*	13.3	86.6*	-4.7	87.9*
O=C(Nc1cccc(S(=O)(=O)NC2=NCCC2)c1)c1cc(-c2ccco2)nc2ccccc12	0.2	7.6	43.5*	-154.9	4.4	-2.6	21.9
N#C/C(=C\c1cc(O)c(O)c(O)c1)C(N)=O	8.5	15.4	41.8*	14.5	11.7	-4.1	11.4
O=C(N/N=C/c1ccc(O)c(O)c1)c1ccc(CSc2cccc3cccnc23)cc1	9.8	17.3	69.5*	.	24.0	6.6	86.4*
O=C(N/N=C1/CC2CCC1C2)c1cc2ccccc2cc1O (centres undefined)	0.4	-2.3	45.8*	.	2.9	-6.2	4.3
O=C1CC(N(O)c2ccccc2)C(=O)N1c1cc(Cl)cc(Cl)c1 (centres undefined)	7.1	5.6	51.2*	0.7	-4.1	-1.7	7.5
CC(CC(=O)Nc1ccc(OCc2ccccc2)cc1)=NNC(=O)C(=O)Nc1ccc(C)c(Cl)c1	.	.	.	2.2	.	.	.
COc1cc(CNc2ccc(O)cc2)cc(Br)c1OCc1ccccc1F	9.5	10.1	39.0*	2.4	6.6	2.9	7.9
CNc1ccc(/C=C(\CCC(=O)O)c2nc3ccccc3s2)cc1[N+](=O)[O-]	95.8*	-2.2	48.8*	19.0	14.6	24.5*	37.5*
Nc1c(C(=O)NN=Cc2ccc(Cl)cc2)cnn1-c1ccccc1	.	.	.	3.2	.	.	.
CC1CCc2[nH]c3ccc(C(=O)N(C)CC(=O)Nc4ccccc4Br)cc3c2C1 (centres undefined)	18.0	5.8	10.8	4.4	2.9	-4.7	.
CCOC(=O)c1ccc(-c2ccc(C=NNC(=O)Cc3nnc(N)s3)o2)cc1	.	.	.	-54.8	.	.	.
COc1cccc(CNC(=O)CCC2CCCN(Cc3cc(Cl)ccc3O)C2)c1 (centres undefined)	3.7	-4.6	92.2*	2.7	1.2	-2.7	68.3*
CC1(C)[N+]([O-])=C2C(=NO)c3ccccc3C2=[N+]([O-])C1(C)C	.	.	.	0.5	.	.	.
Nc1nc(-c2ccc(NC(=O)c3ccco3)cc2)cs1	4.6	7.7	3.7	-1.4	10.6	2.2	.
COc1cc(C(=O)Oc2c(CN3CCOCC3)cc(Cl)c3cccnc23)cc(OC)c1OC	1.1	5.0	39.5*	4.5	4.2	-2.1	5.3
COc1cc(NC(=O)c2ccc3c(c2)OCO3)c2ncccc2c1	4.9	-0.3	-2.0	-32.5	4.0	-16.1	.
COc1ccc(C(C(=O)NCC2CCCO2)N(Cc2cccs2)C(=O)c2snc(C(N)=O)c2N)cc1OC (centres undefined)	5.0	-0.2	38.0*	.	5.9	-1.6	4.6
CCOc1ccc(-c2c(C(=O)NN=C(C)c3ccco3)nnn2-c2nonc2N)cc1	.	.	.	-28.1	.	.	.
Cc1cccc(NC(=O)c2ccc(S(=O)(=O)N3CCCCC3)cc2)n1	5.6	4.1	1.7	4.8	2.9	0.4	.
COCCN=C1Sc2nc3ccc(C)cc3cc2CN1Cc1cccs1	-1.8	7.3	40.5*	1.2	6.8	-5.1	60.5*
Cc1cc(C)nc(SCC(=O)c2ccc(O)c(O)c2)n1	5.4	16.6	4.6	1.8	13.4	2.1	.
